≈ marks a conversion by molar mass, not a printed value. Where two headings read alike, the source gives them in different places.
Columns and labels:
[1] = tested on: Lactobacillus casei (NCIM-2651); assay: Agar disk diffusion, inhibition zone; type: cell-based; details: 100 µg/8 mm disc, triplicate, mean ± SD
[2] = tested on: Staphylococcus aureus (ATCC 29213); assay: MIC, broth microdilution; type: cell-based; details: ATCC29213, read-out: Minimum inhibitory concentration (MIC), SA
How it was run: (§1)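 Antibacterial MICs by CLSI broth microdilution in Mueller-Hinton broth. Test compounds and standard drugs are serially diluted two-fold from 512 to 0.25. The bacterial broth culture is grown 2-6 h to a 0.5 McFarland turbidity, then adjusted with sterile solution to the final inoculum.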

[3] = tested on: Klebsiella aerogenes (NCIM-2098); assay: Agar disk diffusion, inhibition zone; type: cell-based; details: 100 µg/8 mm disc, triplicate, mean ± SD
[4] = tested on: Streptococcus pneumonia (ATCC 49619); assay: Agar disk diffusion, inhibition zone; type: cell-based; details: 100 µg/8 mm disc, triplicate, mean ± SD
[5] = tested on: Escherichia coli (ATCC 8739); assay: Agar disk diffusion, inhibition zone; type: cell-based; details: 100 µg/8 mm disc, triplicate, mean ± SD
How it was run: (§2)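 Agar disk diffusion on Mueller-Hinton agar plates seeded with a standard bacterial suspension. Test compound stock in DMSO, diluted with distilled water; 8 mm sterile filter-paper discs soaked in the solution. Ampicillin was the reference. Plates incubated at 35 °C for 24 h, in triplicate. Read-out is the average inhibition-zone diameter (mm) around each disc.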

[6] = tested on: Escherichia coli (ATCC 8739); assay: MIC, broth microdilution; type: cell-based; details: ATCC8739, read-out: Minimum inhibitory concentration (MIC), EC
How it was run: (§3)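 Broth microdilution per CLSI in Mueller-Hinton broth, using two-fold serial dilutions of test compound and reference drugs from 512 to 0.25. Bacterial broth cultures were grown 2-6 h to 0.5 McFarland turbidity, then diluted with sterile solution to the final inoculum. MIC is reported in µg/mL.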

[7] = tested on: Salmonella typhimurium (NCIM-2501); assay: Agar disk diffusion, inhibition zone; type: cell-based; details: 100 µg/8 mm disc, triplicate, mean ± SD
[8] = tested on: Pseudomonas aeruginosa (MCCB 0035); assay: MIC, broth microdilution; type: cell-based; details: read-out: Minimum inhibitory concentration (MIC), PA
How it was run: as §3

[9] = tested on: Klebsiella aerogenes (NCIM-2098); assay: MIC, broth microdilution; type: cell-based; details: NCIM2098, read-out: Minimum inhibitory concentration (MIC), KA
How it was run: as §1

[10] = tested on: Pseudomonas aeruginosa (MCCB 0035); assay: Agar disk diffusion, inhibition zone; type: cell-based; details: 100 µg/8 mm disc, triplicate, mean ± SD
[11] = tested on: Cryptococcus neoformans (ATCC 9011); assay: Agar disk diffusion, inhibition zone; type: cell-based; details: 100 µg/8 mm disc, triplicate, mean ± SD
[12] = tested on: Aspergillus fumigatus (NCIM 2081); assay: Agar disk diffusion, inhibition zone; type: cell-based; details: 100 µg/8 mm disc, triplicate, mean ± SD
[13] = tested on: Cryptococcus neoformans (ATCC 9011); assay: MIC, broth microdilution; type: cell-based; details: ATCC9011, read-out: Minimum inhibitory concentration (MIC), CN
How it was run: (§4)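 Antifungal MICs by CLSI broth microdilution in Sabouraud liquid medium. Test compounds and standard drugs are serially diluted two-fold from 512 to 0.25. The fungal broth culture is grown 24 h at 35 °C to a 0.5 McFarland turbidity, then adjusted with sterile solution to the final inoculum.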

S. aureus DNA gyrase = S. aureus DNA gyrase (Staphylococcus aureus, UniProt P0A0K8+P20831); assay: DNA Gyrase inhibition assay; type: biochemical
[14] = tested on: Aspergillus fumigatus (NCIM 2081); assay: MIC, broth microdilution; type: cell-based; details: NCIM2081, read-out: Minimum inhibitory concentration (MIC), AF
How it was run: as §4

[15] = tested on: Bacillus cereus (NCIM-2458); assay: Agar disk diffusion, inhibition zone; type: cell-based; details: 100 µg/8 mm disc, triplicate, mean ± SD
[16] = tested on: Candida albicans (NCIM 2087); assay: MIC, broth microdilution; type: cell-based; details: NCIM2087, read-out: Minimum inhibitory concentration (MIC), CA
How it was run: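 CLSI broth microdilution in Sabouraud liquid medium, with test compound two-fold serially diluted from 512 to 0.25. Fungal broth culture grown 24 h at 35 °C to 0.5 McFarland turbidity, then adjusted with sterile solution to a final […] inoculum. MIC expressed in µg/mL.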

[17] = tested on: Staphylococcus aureus (ATCC 29213); assay: Agar disk diffusion, inhibition zone; type: cell-based; details: 100 µg/8 mm disc, triplicate, mean ± SD
How it was run: as §2

[18] = tested on: Bacillus cereus (NCIM-2458); assay: MIC, broth microdilution; type: cell-based; details: NCIM2458, read-out: Minimum inhibitory concentration (MIC), BC
How it was run: as §3

[19] = tested on: Candida albicans (NCIM 2087); assay: Agar disk diffusion, inhibition zone; type: cell-based; details: 100 µg/8 mm disc, triplicate, mean ± SD
[20] = tested on: Aspergillus niger (NCIM 2191); assay: MIC, broth microdilution; type: cell-based; details: NCIM2191, read-out: Minimum inhibitory concentration (MIC), AN
How it was run: as §4

[21] = tested on: Aspergillus niger (NCIM 2191); assay: Agar disk diffusion, inhibition zone; type: cell-based; details: 100 µg/8 mm disc, triplicate, mean ± SD
How it was run: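 For the fungal strain, discs soaked in test compound solution (DMSO stock diluted with distilled water) sat on seeded Mueller-Hinton agar. Clotrimazole was the reference. Incubation ran 48 h at 35 °C, in triplicate. Zone of growth inhibition recorded in mm as the mean diameter around each disc.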

Reovirus-1 = assay: CPE reduction assay in Vero cells; type: cell-based; details: read-out: Antiviral EC50, Reovirus-1
MT4 cells = details: MT4 cell cultures; colorimetric MTT cell viability assay
Sindbis virus = assay: CPE reduction assay in Vero cells; type: cell-based; details: read-out: Antiviral EC50, Sindbis virus
Punta Toro virus = assay: CPE reduction assay in Vero cells; type: cell-based; details: read-out: Antiviral EC50, Punta Toro virus
Adeno virus-2 = assay: CPE reduction assay in HEL cells; type: cell-based; details: read-out: Antiviral EC50, Adeno virus-2
Influenza B B/Ned/537/05 = assay: CPE reduction assay in MDCK cells; type: cell-based; details: Influenza B virus, read-out: Antiviral EC50, Influenza B B/Ned/537/05, MTS
Coxsackie virus B4 = assay: CPE reduction assay in Vero cells; type: cell-based; details: Enterovirus B, read-out: Antiviral EC50, Coxsackie virus B4
Yellow Fever virus = assay: microbe, parasite or virus in culture; type: cell-based; details: Yellow fever virus, Vero, read-out: Antiviral EC50, Yellow Fever virus
[22] = tested on: Madin Darby canine kidney (MDCK) cells; details: dog
Human Coronavirus (229E) = assay: CPE reduction assay in HEL cells; type: cell-based; details: read-out: Antiviral EC50, Human Coronavirus (229E)
Para-influenza-3 virus = assay: CPE reduction assay in Vero cells; type: cell-based, Parainfluenza-3 virus; details: Vero, read-out: Antiviral EC50, Para-influenza-3 virus
Vaccinia virus = assay: microbe, parasite or virus in culture; type: cell-based; details: Orthopoxvirus vaccinia, HEL, read-out: Antiviral EC50, Vaccinia virus
[23] = tested on: Influenza A/H1N1 A/Ned/378/05; assay: CPE reduction assay in MDCK cells; type: cell-based; details: Influenza A virus
Vero cells = details: Vero cell cultures; microscopically detectable alteration of normal cell morphology
[24] = tested on: Human embryonic lung (HEL) cells; details: HEL cell cultures; microscopically detectable alteration of normal cell morphology
[25] = tested on: Influenza A/H3N2 A/HK/7/87; assay: CPE reduction assay in MDCK cells; type: cell-based; details: Influenza A virus

S. aureus DNA gyrase, sequence (P20831 whole entry): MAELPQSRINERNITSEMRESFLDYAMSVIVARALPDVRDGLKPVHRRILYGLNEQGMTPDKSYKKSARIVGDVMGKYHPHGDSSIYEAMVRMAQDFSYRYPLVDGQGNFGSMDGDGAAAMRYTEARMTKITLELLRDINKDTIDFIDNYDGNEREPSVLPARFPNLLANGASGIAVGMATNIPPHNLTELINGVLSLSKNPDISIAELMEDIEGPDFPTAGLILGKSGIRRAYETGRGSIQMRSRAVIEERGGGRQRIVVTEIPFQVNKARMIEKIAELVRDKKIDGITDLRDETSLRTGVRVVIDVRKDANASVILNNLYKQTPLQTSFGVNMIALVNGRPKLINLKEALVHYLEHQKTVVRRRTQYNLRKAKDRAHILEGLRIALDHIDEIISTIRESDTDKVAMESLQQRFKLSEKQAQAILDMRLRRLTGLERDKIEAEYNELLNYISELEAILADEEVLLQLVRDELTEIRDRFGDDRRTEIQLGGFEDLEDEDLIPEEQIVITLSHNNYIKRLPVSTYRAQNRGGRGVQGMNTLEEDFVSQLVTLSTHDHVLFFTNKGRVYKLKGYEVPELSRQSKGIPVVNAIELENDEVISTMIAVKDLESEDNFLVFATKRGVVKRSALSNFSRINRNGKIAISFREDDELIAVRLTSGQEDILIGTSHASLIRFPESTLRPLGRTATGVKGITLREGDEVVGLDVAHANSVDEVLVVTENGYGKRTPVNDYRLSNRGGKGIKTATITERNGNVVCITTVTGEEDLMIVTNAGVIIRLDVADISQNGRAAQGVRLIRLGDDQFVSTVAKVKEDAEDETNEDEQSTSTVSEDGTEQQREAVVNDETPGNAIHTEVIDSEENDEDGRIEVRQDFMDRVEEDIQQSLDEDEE
S. aureus DNA gyrase, sequence (P0A0K8 whole entry): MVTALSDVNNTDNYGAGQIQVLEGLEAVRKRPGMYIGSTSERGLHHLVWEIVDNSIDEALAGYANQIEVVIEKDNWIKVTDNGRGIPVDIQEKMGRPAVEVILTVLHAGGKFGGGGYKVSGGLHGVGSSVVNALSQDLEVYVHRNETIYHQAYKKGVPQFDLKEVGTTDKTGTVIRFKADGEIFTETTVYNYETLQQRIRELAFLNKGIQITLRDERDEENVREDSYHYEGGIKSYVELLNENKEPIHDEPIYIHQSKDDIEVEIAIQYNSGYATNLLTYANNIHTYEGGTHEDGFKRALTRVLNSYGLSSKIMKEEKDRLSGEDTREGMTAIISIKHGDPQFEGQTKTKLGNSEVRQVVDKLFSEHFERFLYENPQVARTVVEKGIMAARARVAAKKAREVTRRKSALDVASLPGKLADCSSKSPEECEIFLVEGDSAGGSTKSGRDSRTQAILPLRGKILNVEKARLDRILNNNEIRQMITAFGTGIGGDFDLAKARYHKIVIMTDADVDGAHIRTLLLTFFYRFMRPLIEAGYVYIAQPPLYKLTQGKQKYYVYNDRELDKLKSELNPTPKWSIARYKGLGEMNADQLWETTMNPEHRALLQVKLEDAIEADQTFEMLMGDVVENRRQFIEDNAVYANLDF

Compound | Diameter of growth inhibition zone, LC [1] | MIC [2] | Diameter of growth inhibition zone, KA [3] | Diameter of growth inhibition zone, SP [4] | Diameter of growth inhibition zone, EC [5] | MIC [6] | Diameter of growth inhibition zone, ST [7] | MIC [8] | MIC [9] | Diameter of growth inhibition zone, PA [10] | Diameter of growth inhibition zone, CN [11] | Diameter of growth inhibition zone, AF [12] | MIC [13] | MIC [14] | Diameter of growth inhibition zone, BC [15] | MIC [16] | Diameter of growth inhibition zone, SA [17] | MIC [18] | Diameter of growth inhibition zone, CA [19] | MIC [20] | also measured
Cc1ccc(S(=O)(=O)N2C(=O)CSC2c2ccc(F)cc2)cc1 (stereo not shown) [5j, 2-(4-Fluorophenyl)-3-[(4-methylphenyl)sulfonyl]-1,3-thiazolidin-4-one] | 19 ± 0.5 mm | 4 µg/mL (≈ 11.4 µM) | 14 ± 0.94 mm | 10 ± 0.6 mm | 25.9 ± 0.32 mm | 2 µg/mL (≈ 5.69 µM) | 18 ± 0.3 mm | 2 µg/mL (≈ 5.69 µM) | 16 µg/mL (≈ 45.5 µM) | 25 ± 1.5 mm | 13 ± 1.5 mm | 19 ± 1.2 mm | 4 µg/mL (≈ 11.4 µM) | 4 µg/mL (≈ 11.4 µM) | 18 ± 0.5 mm | 4 µg/mL (≈ 11.4 µM) | 23 ± 1.1 mm | 8 µg/mL (≈ 22.8 µM) | 21 ± 0.9 mm | 8 µg/mL (≈ 22.8 µM) | IC50 (S. aureus DNA gyrase): 4.26 µM; Diameter of growth inhibition zone, AN [21]: 19 ± 0.6 mm
Cc1ccc(S(=O)(=O)N2C(=O)CSC2c2ccc([N+](=O)[O-])cc2)cc1 (stereo not shown) [5q, 3-[(4-Methylphenyl)sulfonyl]-2-(4-nitrophenyl)-1,3-thiazolidin-4-one] | 14 ± 0.4 mm | 32 µg/mL (≈ 84.6 µM) | 12 ± 0.4 mm | 10 ± 0.45 mm | 17 ± 1.2 mm | 16 µg/mL (≈ 42.3 µM) | 10 ± 1.1 mm | 32 µg/mL (≈ 84.6 µM) | 32 µg/mL (≈ 84.6 µM) | 18 ± 1.2 mm | 19 ± 1.3 mm | 21 ± 0.63 mm | 2 µg/mL (≈ 5.28 µM) | 4 µg/mL (≈ 10.6 µM) | 12 ± 0.6 mm | 4 µg/mL (≈ 10.6 µM) | 18 ± 1.2 mm | 32 µg/mL (≈ 84.6 µM) | 23 ± 1.2 mm | 4 µg/mL (≈ 10.6 µM) | EC50 (Reovirus-1): > 100 µM; Minimum cytotoxic conc. (MT4 cells): >125 µM; EC50 (Sindbis virus): > 100 µM; EC50 (Punta Toro virus): > 100 µM; EC50 (Adeno virus-2): > 100 µM; EC50 (Influenza B B/Ned/537/05): > 100 µM; EC50 (Coxsackie virus B4): > 100 µM; EC50 (Yellow Fever virus): > 100 µM; Cytotoxicity, Minimum cytotoxic conc. [22]: >100 µM; EC50 (Human Coronavirus (229E)): > 100 µM; EC50 (Para-influenza-3 virus): > 100 µM; EC50 (Vaccinia virus): > 100 µM; EC50 ([23]; read-out: Antiviral EC50, Influenza A/H1N1 A/Ned/378/05, MTS): > 100 µM; EC50 ([23]; read-out: Antiviral EC50, Influenza A/H1N1 A/Ned/378/05, visual CPE score): > 100 µM; Minimum cytotoxic conc. (Vero cells): >100 µM; Minimum cytotoxic conc. [24]: >100 µM; Diameter of growth inhibition zone, AN [21]: 22 ± 0.46 mm; EC50 ([25]; read-out: Antiviral EC50, Influenza A/H3N2 A/HK/7/87, MTS): > 100 µM; EC50 ([25]; read-out: Antiviral EC50, Influenza A/H3N2 A/HK/7/87, visual CPE score): > 100 µM
